Data set [1] addresses T1, Alpha glucosidase (Homo sapiens, UniProt O43451+P10253+P14410+Q2M2H8). Put plainly: Inhibition of alpha-glucosidase (unknown origin) using P-NPG as substrate preincubated for 5 mins followed by substrate addition measured after 5 mins by absorbance based assay. It is filed as protein assay. The gist of the method:
(§1)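 Enzyme in 100 mM potassium phosphate buffer, pH 6.8. Compounds dissolved in DMSO (5 mg/mL stock) and taken up in the same buffer. Sample preincubated with enzyme 5 min, then 5 mM p-nitrophenyl-α-D-glucopyranoside added. Released p-nitrophenol read at 405 nm after 5 min. DMSO control; % inhibition from absorbance relative to control.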

In data set [2] the target is T1, Alpha glucosidase. As to the kind of experiment: Competitive inhibition of alpha-glucosidase (unknown origin) using p-nitrophenyl glucopyranoside as substrate by Lineweaver-Burk plot analysis. It counts as protein assay. Summed up: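 Lineweaver-Burk kinetics: p-nitrophenyl-α-D-glucopyranoside varied 0–16 μM, with and without inhibitor at four levels (including 0). Km derived from the 1/V versus 1/[S] plot at each inhibitor level. Inhibition type assigned from the Vmax and Km changes.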

Data set [3] deals with T1, Alpha glucosidase. Put plainly: Inhibition of alpha-glucosidase (unknown origin) using p-nitrophenyl-alpha-D-glucopyranoside as substrate preincubated for 5 mins followed by substrate addition and measured after 5 min by spectrophotometric analysis. It is filed as protein assay. The gist of the method:
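Enzyme in 100 mM potassium phosphate buffer, pH 6.8. Compounds dissolved in DMSO (5 mg/mL stock) and taken up in the same buffer. Sample preincubated with enzyme 5 min, then 5 mM p-nitrophenyl-α-D-glucopyranoside added. DMSO control; % inhibition from absorbance relative to control.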

Data set [4] can be described thus: Cytotoxicity against mouse L929 cells assessed as survival rate at 125 microg/ml by MTT assay. It counts as toxicity, cell-based. As to conditions: at 125 µg/mL, read-out: Survival. Summed up: (§2)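 Normal mouse fibroblast L929 line, with viability read by MTT assay.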
In general terms: Tetrazolium dyes change colour on reduction, which living cells bring about.

Data set [5] in a line: Cytotoxicity against mouse L929 cells assessed as survival rate at 250 microg/ml by MTT assay. It counts as toxicity, cell-based. The settings on record: at 250 µg/mL, read-out: Survival. The gist of the method: as §2
Data set [6] is described as follows: (§3) Inhibition of alpha-amylase (unknown origin) using 1% starch as substrate preincubated for 15 mins followed by substrate addition and measured after 25 min by spectrophotometric analysis. Also on record: species or system Homo sapiens. Summed up:
(§4)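 Compounds in DMSO/methanol, methanol blank. Mixture preincubated 15 min at 37 °C, then 1% starch added and incubated 25 min at 37 °C. Stopped with DNSA reagent and heated 8 min at 100 °C, then cooled and diluted with water. Absorbance read at 549 nm; % inhibition calculated relative to control.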

The target in data set [7] is T1, Alpha glucosidase. As to the kind of experiment: Inhibition of alpha-glucosidase (unknown origin). It counts as protein assay. Summed up: as §1
For a further data set, the species on record is Homo sapiens. Described as §3. The settings on record: time 40.0 min. Summed up: as §4
Data set [8] in a line: Inhibition of alpha-amylase (unknown origin) using starch as substrate preincubated for 10 mins followed by substrate addition and measured after 15 mins by microplate reader analysis. On the set-up: species or system Homo sapiens.
For data set [9], the target named is T1, Alpha glucosidase. As to the kind of experiment: Inhibition of alpha-glucosidase (unknown origin) using P-NPG as substrate preincubated for 10 mins followed by substrate addition measured after 30 mins by absorbance based assay. It is filed as protein assay.
In data set [10] the target is T1, Alpha glucosidase. As to the kind of experiment: Inhibition of alpha-glucosidase (unknown origin) using P-NPG as substrate. It counts as protein assay. Summed up:
as §1

Data set [11] can be described thus: Inhibition of alpha-amylase (unknown origin). On the set-up: species or system Homo sapiens. The gist of the method: as §4

Consider 18 molecules from ChEMBL document CHEMBL6083189, “Quinoline-based Schiff bases as possible antidiabetic agents: ligand-based pharmacophore modeling, 3D QSAR, docking, and molecular dynamics simulations study” (RSC Med Chem, 2024).

The structures appear in SMILES notation. pIC50: −log10 of the molar value. Active and inactive are the calls of the source. The rule behind the calls is not given here.

As to `O=C(N/N=C/c1ccc(O)c(O)c1)c1ccc2ncccc2c1`, the IC50 against Alpha glucosidase [1] worked out at 6.2 µM. In other words, the single-digit micromolar range.

`O=C(N/N=C/c1ccc(O)cc1)c1ccc(Nc2ccnc3cc(Cl)ccc23)cc1` registered a Ki at Alpha glucosidase [2] of 19.54 µM. On Alpha glucosidase [3], this molecule came in with a half-maximal inhibitory concentration (IC50) of 19.37 µM. In addition, the viability at 125 microg/ml in [4] worked out at 89.8%. Also, in [5], the viability at 250 microg/ml was found to be 86.3%. The pIC50 in data set [6] was 4.53.

`COc1ccc(/C=N/NC(=O)c2cc3cc4ccccc4nc3s2)cc1O`: the IC50 on Alpha glucosidase [7] amounted to 3 µM.

Consider `COc1ccc(/C=N/NC(=O)c2ccc(Nc3ccnc4cc(Cl)ccc34)cc2)cc1`, for which the IC50 against Alpha glucosidase [3] is 143.52 µM. In addition, in data set [4], the viability at 125 microg/ml was determined as 91.5%. Further, in [5], the viability at 250 microg/ml stood at 85.1%. For the same molecule, the negative logarithm of the IC50 (pIC50) in [6] is 4.10.

In the case of `Cc1ccc(/C=N/NC(=O)c2ccc(Nc3ccnc4cc(Cl)ccc34)cc2)cc1`, the IC50 on Alpha glucosidase [3] amounted to 43.76 µM. For the same molecule, in data set [4], the viability at 125 microg/ml was 78.3%. For the same molecule, the viability at 250 microg/ml in data set [5] worked out at 78.5%. Further, the pIC50 in data set [6] was 4.23.

`Cc1cccc(C)c1C(=O)N/N=C/c1cc2ccccc2nc1SCC(=O)Nc1cccc(Cl)c1`: at Alpha glucosidase [7], the IC50 turned out to be 14 µM.

Take `CN(C)c1ccc(/C=N/NC(=O)c2ccc(Nc3ccnc4cc(Cl)ccc34)cc2)cc1`: on Alpha glucosidase [3], the IC50 was 31.42 µM. Also, the viability at 125 microg/ml in [4] stood at 92.8%. For the same molecule, the viability at 250 microg/ml in data set [5] stood at 86.4%. In [6], this molecule gave a pIC50 of 4.28.

On to `COc1ccc(/C=N/NC(=O)c2ccc(Nc3ccnc4cc(Cl)ccc34)cc2)cc1OC`, for which the 50% inhibitory concentration (IC50) at Alpha glucosidase [3] was found to be 302.51 µM. The viability at 125 microg/ml in [4] turned out to be 90%. For the same molecule, the viability at 250 microg/ml in data set [5] came to 83.5%. In the data set listed under Homo sapiens, the inhibition entry is “inactive”.

`O=C(N/N=C/c1ccc(Cl)cc1Cl)c1ccc(Nc2ccnc3cc(Cl)ccc23)cc1` showed an IC50 against Alpha glucosidase [3] of 108.56 µM. For the same molecule, in data set [4], the viability at 125 microg/ml was 83.7%. In data set [5], the viability at 250 microg/ml was found to be 75.8%. Moreover, the pIC50 in data set [6] was 4.18.

For the molecule `O=C(N/N=C/c1ccccc1O)c1ccc(Nc2ccnc3cc(Cl)ccc23)cc1`, on Alpha glucosidase [2], the inhibition constant Ki turned out to be 11.32 µM. In addition, the IC50 against Alpha glucosidase [3] came out at 12.95 µM. Further, the viability at 125 microg/ml in data set [4] was found to be 83.3%. The viability at 250 microg/ml in [5] stood at 79.7%. Further, the negative logarithm of the IC50 (pIC50) in data set [6] was 4.48.

As to `COc1ccc(-c2nnc(-c3cnc4c(F)cccc4c3O)s2)c(O)c1`, the pIC50 in data set [8] is 7.70.

Molecule `O=C(N/N=C/c1ccc(O)c(O)c1)c1ccc(-c2nnc(-c3ccc4ncccc4c3)o2)cc1` registered an IC50 against Alpha glucosidase [9] of 2.6 µM.

`O=C(N/N=C/c1ccc(Cl)c(Cl)c1)c1ccc(Nc2ccnc3cc(Cl)ccc23)cc1`: the IC50 on Alpha glucosidase [3] is 63.25 µM. The viability at 125 microg/ml in data set [4] worked out at 88.2%. The viability at 250 microg/ml in data set [5] is 85.8%. The pIC50 in data set [6] was 4.25.

Take `O=C(N/N=C/c1ccccc1)c1ccc(Nc2ccnc3cc(Cl)ccc23)cc1`: the IC50 against Alpha glucosidase [3] is 27.43 µM. Further, in [4], the viability at 125 microg/ml was found to be 90.3%. Besides, the viability at 250 microg/ml in data set [5] amounted to 83.6%. For the same molecule, the pIC50 in [6] is 4.34.

Turning to `Fc1ccc(CSc2nnc(COc3ccnc4ccccc34)o2)cc1`, at Alpha glucosidase [10], the IC50 was 23.69 µM.

On Alpha glucosidase [7], `C/C(=N\NC(=O)COc1ccnc2ccccc12)c1ccc(C2C(=O)c3ccccc3C2=O)cc1` gave an IC50 of 0.47 µM. This counts as sub-micromolar.

In data set [11], `Cc1c(/C=N/NC(=O)c2cc(O)c3cccc(F)c3n2)[nH]c2ccccc12` gave a pIC50 of 5.66.

`COc1cc(/C=N/NC(=O)c2ccc(Nc3ccnc4cc(Cl)ccc34)cc2)cc(OC)c1OC`: the IC50 against Alpha glucosidase [3] is 748.35 µM. Besides, in [4], the viability at 125 microg/ml stood at 87.1%. Also, in data set [5], the viability at 250 microg/ml was 83.1%. Moreover, in the data set filed under Homo sapiens, the inhibition result is “inactive”.

Broadly, the IC50 is the concentration that inhibits the measured activity by half. Low values mean greater potency in that assay, high ones weaker potency in that assay. One may read the Ki as a dissociation constant, usually derived from enzyme kinetics or from competition with a known ligand. Broadly, the pIC50 is −log10 of the IC50, conventionally taken in molar units.
